Measurements: ChEMBL document CHEMBL1131478 (J Med Chem, 1998)

Experiments:
[1] = Maximum plasma concentration (Cmax) after p.o. administration of 200 mg/kg in mice; type: ADME, organism-based; parameters: dose 200 mg/kg, route oral; settings: mouse, po
Summary of the method: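 Single 200 mg/kg oral dose in mice, given in 0.5% methyl cellulose. Blood drawn at various time points. Plasma drug extracted with CH3CN and quantified by reverse-phase C18 HPLC using a CH3CN gradient with 0.1% TFA. Peak plasma level taken as Cmax.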

[2] = molecular target: Angiotensin-converting enzyme (Homo sapiens, UniProt P12821); test: Inhibitory activity against Angiotensin I converting enzyme
Chain of Angiotensin-converting enzyme (P12821 whole entry): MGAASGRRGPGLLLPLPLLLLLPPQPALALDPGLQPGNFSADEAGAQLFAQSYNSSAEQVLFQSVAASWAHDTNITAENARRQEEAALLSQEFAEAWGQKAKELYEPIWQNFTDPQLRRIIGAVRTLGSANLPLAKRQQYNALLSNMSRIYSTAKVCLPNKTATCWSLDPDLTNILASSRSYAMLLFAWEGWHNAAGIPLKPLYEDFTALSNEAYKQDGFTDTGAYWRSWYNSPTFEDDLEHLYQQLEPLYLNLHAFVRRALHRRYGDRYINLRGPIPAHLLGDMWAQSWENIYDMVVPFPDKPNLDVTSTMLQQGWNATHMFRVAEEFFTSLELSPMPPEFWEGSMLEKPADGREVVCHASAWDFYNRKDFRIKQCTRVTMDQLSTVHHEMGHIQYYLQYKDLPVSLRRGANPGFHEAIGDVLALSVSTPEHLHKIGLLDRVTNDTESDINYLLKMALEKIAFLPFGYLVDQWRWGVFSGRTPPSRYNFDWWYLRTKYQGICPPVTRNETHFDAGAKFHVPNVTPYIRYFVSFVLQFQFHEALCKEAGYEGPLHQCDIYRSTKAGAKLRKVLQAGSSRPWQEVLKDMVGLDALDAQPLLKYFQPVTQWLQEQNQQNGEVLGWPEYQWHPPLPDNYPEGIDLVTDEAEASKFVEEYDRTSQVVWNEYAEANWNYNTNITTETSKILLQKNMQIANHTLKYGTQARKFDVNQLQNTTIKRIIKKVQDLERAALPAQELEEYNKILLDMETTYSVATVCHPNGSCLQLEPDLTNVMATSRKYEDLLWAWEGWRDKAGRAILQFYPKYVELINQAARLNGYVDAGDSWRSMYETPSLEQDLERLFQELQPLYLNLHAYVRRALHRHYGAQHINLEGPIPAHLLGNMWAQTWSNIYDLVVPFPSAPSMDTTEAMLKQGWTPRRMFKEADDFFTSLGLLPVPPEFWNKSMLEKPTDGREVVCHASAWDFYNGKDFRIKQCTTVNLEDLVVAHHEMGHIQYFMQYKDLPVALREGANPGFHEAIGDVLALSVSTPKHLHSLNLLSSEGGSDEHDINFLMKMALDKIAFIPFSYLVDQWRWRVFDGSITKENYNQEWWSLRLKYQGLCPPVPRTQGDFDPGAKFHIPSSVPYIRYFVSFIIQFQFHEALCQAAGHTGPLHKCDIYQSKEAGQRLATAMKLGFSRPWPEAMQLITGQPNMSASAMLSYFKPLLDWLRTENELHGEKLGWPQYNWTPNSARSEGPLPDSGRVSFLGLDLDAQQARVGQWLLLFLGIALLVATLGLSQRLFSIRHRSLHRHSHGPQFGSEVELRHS

[3] = molecular target: T1, Matrilysin (Homo sapiens, UniProt P09237); test: Inhibitory activity against Matrix metalloprotease-7
T1 sequence (P09237 whole entry): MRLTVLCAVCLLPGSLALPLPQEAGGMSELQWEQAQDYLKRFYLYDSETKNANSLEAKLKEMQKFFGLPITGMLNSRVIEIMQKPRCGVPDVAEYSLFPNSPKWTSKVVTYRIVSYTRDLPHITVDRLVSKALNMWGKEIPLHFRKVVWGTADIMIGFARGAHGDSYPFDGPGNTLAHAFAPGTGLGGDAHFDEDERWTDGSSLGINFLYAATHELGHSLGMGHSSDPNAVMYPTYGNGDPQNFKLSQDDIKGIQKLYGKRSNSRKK

[4] = molecular target: Stromelysin-1 (Homo sapiens, UniProt P08254); test: Inhibitory activity against Matrix metalloprotease-3
Chain of Stromelysin-1 (P08254 whole entry): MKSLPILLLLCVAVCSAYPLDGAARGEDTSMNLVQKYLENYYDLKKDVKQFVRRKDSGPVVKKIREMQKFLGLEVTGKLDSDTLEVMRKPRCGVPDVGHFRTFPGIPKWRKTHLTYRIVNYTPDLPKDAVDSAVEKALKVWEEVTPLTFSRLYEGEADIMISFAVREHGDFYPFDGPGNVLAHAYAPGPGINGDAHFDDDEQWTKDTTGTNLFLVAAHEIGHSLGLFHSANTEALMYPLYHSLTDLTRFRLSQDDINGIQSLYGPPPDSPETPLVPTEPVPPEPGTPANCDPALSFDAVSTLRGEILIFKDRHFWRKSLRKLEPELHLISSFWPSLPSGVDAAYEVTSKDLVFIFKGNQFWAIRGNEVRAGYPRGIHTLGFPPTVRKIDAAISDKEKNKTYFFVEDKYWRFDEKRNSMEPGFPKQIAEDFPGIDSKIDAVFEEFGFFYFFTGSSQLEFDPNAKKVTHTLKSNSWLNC
Summary of the method: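 Enzyme and DMSO inhibitor were preincubated 30 min at room temperature in 50 mM Tris-Cl/10 mM CaCl2/0.2 M NaCl/0.02% NaN3/0.05% Brij-35, pH 7.5. Substrate MOAc-Arg-Pro-Lys-Pro-Val-Glu-Nva-Trp-Arg-Lys(Dnp)NH2 (added as 25 μM solution) then reacted 90 min.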

[5] = molecular target: 72 kDa type IV collagenase (Homo sapiens, UniProt P08253); test: Inhibitory activity against human gelatinase A (matrix metalloprotease-2 MMP2)
Chain of 72 kDa type IV collagenase (P08253 whole entry): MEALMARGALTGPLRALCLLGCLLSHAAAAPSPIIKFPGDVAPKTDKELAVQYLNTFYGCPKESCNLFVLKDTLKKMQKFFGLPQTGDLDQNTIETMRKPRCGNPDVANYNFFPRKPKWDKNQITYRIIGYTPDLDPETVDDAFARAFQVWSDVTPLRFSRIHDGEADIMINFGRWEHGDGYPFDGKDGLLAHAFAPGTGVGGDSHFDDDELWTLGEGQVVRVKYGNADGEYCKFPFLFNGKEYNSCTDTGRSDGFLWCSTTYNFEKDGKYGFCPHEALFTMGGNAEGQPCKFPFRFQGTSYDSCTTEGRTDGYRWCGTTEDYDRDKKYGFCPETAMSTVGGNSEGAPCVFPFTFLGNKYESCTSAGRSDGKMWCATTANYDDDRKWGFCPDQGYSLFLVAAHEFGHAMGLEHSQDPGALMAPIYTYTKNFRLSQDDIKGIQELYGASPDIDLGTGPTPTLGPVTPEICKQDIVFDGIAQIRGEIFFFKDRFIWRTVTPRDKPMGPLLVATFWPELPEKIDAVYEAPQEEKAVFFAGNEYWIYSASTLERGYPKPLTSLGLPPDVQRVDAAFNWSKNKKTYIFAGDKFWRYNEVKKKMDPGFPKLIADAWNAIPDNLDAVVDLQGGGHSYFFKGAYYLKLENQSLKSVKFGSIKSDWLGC

[6] = molecular target: T2, Interstitial collagenase (Homo sapiens, UniProt P03956); test: Inhibitory activity against Matrix metalloprotease-1
T2 sequence (P03956 whole entry): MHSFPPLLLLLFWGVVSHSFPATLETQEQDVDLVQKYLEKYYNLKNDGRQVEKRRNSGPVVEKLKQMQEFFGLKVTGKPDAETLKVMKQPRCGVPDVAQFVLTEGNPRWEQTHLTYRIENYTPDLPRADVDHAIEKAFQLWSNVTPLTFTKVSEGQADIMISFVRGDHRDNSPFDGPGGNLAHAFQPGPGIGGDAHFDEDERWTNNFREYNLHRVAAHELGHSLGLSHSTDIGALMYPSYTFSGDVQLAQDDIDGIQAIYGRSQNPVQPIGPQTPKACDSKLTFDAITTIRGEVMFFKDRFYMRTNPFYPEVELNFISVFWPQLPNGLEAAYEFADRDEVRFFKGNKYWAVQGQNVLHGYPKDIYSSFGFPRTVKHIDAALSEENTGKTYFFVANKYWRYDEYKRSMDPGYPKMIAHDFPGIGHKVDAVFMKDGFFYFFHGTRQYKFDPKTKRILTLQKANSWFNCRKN
Summary of the method: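 Commercial enzyme diluted in Tris/CaCl2/NaCl/Brij-35 buffer. Enzyme (about 0.2 unit/mL) and DMSO inhibitor were preincubated 30 min at room temperature with ABD-F (added as 2 mM) in 25 mM HEPES-NaOH/5 mM CaCl2, pH 7.0. Thiopeptide substrate Ac-Pro-Leu-Gly-SCH(CH2CH(CH3)2)CO-Leu-Gly-OEt (1.25 mM stock) was then added for 3 h at 37 °C. Reaction quenched with 3% acetic acid. Fluorescence read at ex 360/em 530 nm.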

[7] = molecular target: T3, Neprilysin (Rattus norvegicus, UniProt P07861); test: Inhibitory activity against neutral endopeptidase (NEP)
T3 sequence (P07861 whole entry): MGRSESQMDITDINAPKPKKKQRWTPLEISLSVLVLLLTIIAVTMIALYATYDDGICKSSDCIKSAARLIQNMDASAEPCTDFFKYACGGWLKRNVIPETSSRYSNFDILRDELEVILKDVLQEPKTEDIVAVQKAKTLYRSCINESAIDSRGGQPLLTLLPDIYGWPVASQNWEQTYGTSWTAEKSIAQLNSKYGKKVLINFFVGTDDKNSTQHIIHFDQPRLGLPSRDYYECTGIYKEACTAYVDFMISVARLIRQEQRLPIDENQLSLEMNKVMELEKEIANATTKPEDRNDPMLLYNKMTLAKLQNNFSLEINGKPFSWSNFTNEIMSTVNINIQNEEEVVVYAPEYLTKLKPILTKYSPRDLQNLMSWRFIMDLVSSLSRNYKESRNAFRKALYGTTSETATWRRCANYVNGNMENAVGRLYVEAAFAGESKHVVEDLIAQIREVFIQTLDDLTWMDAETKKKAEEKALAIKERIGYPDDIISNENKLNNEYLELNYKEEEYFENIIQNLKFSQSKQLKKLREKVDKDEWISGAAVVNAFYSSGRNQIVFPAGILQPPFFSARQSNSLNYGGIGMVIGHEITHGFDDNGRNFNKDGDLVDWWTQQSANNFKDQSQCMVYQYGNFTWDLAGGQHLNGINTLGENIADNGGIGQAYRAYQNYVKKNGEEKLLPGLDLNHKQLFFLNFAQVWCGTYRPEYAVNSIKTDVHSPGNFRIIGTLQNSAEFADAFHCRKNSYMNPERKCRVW

[8] = molecular target: T4, Endothelin-converting enzyme 1 (Homo sapiens, UniProt P42892); test: Inhibitory activity against endothelin converting enzyme (ECE)
T4 sequence (P42892 whole entry): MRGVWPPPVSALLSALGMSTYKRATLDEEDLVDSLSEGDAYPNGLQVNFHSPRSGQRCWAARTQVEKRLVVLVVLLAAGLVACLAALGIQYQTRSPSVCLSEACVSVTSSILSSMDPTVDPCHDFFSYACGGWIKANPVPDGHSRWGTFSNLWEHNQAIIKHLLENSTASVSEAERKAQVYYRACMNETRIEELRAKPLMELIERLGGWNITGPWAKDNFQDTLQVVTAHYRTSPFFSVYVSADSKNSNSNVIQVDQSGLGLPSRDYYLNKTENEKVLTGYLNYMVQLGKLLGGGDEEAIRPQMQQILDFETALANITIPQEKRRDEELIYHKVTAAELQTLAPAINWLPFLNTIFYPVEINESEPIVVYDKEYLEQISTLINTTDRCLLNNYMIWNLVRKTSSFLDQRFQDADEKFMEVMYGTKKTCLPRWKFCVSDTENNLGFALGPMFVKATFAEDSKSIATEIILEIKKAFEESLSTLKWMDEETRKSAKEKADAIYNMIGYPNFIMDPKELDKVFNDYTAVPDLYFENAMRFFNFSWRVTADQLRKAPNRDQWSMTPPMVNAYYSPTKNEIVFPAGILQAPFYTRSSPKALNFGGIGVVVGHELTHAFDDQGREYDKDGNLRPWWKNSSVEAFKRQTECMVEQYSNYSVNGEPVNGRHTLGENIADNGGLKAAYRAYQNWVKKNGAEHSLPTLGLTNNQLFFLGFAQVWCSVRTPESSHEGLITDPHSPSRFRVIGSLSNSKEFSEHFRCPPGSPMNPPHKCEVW

[9] = molecular target: T4, Endothelin-converting enzyme 1; test: Inhibitory activity against Endothelin-converting enzyme (ECE)
[10] = molecular target: Matrix metalloproteinase-9 (Homo sapiens, UniProt P14780); test: Inhibitory activity against human gelatinase B (Matrix metalloprotease-9)
Chain of Matrix metalloproteinase-9 (P14780 whole entry): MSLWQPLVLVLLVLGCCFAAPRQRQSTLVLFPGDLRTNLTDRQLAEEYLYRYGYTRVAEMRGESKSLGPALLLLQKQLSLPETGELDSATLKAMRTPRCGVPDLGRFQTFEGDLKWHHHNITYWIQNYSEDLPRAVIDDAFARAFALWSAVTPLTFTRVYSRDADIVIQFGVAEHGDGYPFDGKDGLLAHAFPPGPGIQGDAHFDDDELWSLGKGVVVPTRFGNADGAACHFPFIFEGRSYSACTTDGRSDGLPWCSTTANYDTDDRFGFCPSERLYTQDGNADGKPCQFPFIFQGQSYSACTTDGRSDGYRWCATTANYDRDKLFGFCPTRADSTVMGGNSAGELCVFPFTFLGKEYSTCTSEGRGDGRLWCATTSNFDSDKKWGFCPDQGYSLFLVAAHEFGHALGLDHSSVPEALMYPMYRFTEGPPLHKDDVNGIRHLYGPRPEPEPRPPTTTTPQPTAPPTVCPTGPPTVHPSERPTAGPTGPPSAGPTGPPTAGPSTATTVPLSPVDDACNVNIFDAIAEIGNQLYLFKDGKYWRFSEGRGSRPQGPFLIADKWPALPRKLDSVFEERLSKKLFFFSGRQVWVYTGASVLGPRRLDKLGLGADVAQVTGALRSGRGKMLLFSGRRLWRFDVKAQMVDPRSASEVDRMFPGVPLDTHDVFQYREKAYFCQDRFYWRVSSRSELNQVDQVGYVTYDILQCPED

Structure (SMILES)	Cmax [1] [µM]	IC50 [2] [nM]	IC50 [3] [nM]	IC50 [4] [nM]	IC50 [5] [nM]	IC50 [6] [nM]	IC50 [7] [nM]	IC50 [8] [nM]	IC50 [9] [nM]	IC50 [10] [nM]
O=C(Nc1ccc(S(=O)(=O)N[C@H](Cc2c[nH]c3ccccc23)C(=O)O)cc1)c1ccc(Br)cc1	0.2	> 1000	> 1000	> 1000	2.6	> 1000	> 1000	> 1000		
CSc1ccc(-n2nnc(-c3ccc(S(=O)(=O)N[C@@H](C(=O)O)C(C)C)cc3)n2)cc1	47.7	> 1000	> 1000	> 1000	13	> 1000	> 1000	> 1000		
Cc1ccc(-c2ccc(S(=O)(=O)N[C@H](Cc3c[nH]c4ccccc34)C(=O)O)s2)cc1	252	> 1000	> 1000	> 1000	10	> 1000	> 1000		> 1000	61
O=C(O)[C@@H](Cc1c[nH]c2ccccc12)NS(=O)(=O)c1ccc(-c2nnn(-c3ccccc3)n2)cc1		> 1000	> 1000	> 1000	19	> 1000	> 1000		> 1000	32
CSc1ccc(-c2ccc(S(=O)(=O)N[C@@H](C(=O)O)C(C)C)cc2)cc1	189	> 1000	> 1000	> 1000	23	> 1000	> 1000	> 1000		40
Cc1ccc(C#Cc2ccc(S(=O)(=O)N[C@H](Cc3c[nH]c4ccccc34)C(=O)O)s2)cc1 [S-3304]	204	> 1000	> 1000	> 1000		> 1000	> 1000	> 1000		23
